# Measured values: publication PMC2802674 (Carcinogenesis, 2009)
# Assays:
# Calf thymus DNA = test: Formation of DNA adducts by [14C]alkylanilines in vitro with human hepatic S9; type: biochemical; settings: human S9, 25–1000 nM alkylaniline (Figure 3)
# In short: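 Calf thymus DNA (1 mg/ml) was incubated with human hepatic S9 (2 mg/ml) in 50 mM Tris pH 7.4 with NADPH regeneration (1.3 mM NADP+, 3.3 mM glucose-6-phosphate, 3.3 mM MgCl2, 0.1 U G6P dehydrogenase) and [14C]alkylaniline at 25, 100 or 1000 nM. Purified DNA-bound radiolabel was measured by accelerator mass spectrometry, as adducts per 10^8 nucleotides (±SD; N = 4).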
# ct-DNA = test: Effect of Phase II conjugation activity on DNA adduct formation in vitro; type: biochemical; settings: human liver S9, 1 μM [14C]amine, 6 h at 37°C, NAT cofactors
# [1] = tested on: S9 from human, rat, dog and mouse liver; settings: cited from earlier work
# tissue DNA = settings: C57/BL6 mice, dose ∼1 μmol/kg, accelerator mass spectrometry; cited from earlier work
# bladder cancer [2] = settings: population-based study, Los Angeles county; cited from earlier work
# [3] = tested on: human lymphoblastoid TK6 cells; settings: cited from earlier work; for viability: TK6 cells exposed to millimolar concentrations; for cell death: TK6 cells
# Nrf2 = settings: in vivo in mice; cited from earlier work
# [4] = tested on: AA8 CHO cells (NER proficient) and UV5 cells (NER deficient); type: cell-based, Chinese hamster; settings: for cytotoxicity: AA8 and UV5 cells, absence of human liver S9, 100 μM–1 mM; for influence of NER status on cytotoxicity: UV5 (NER deficient) versus AA8 (NER proficient), absence of human liver S9
# In short: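 AA8 (NER-proficient) and UV5 (NER-deficient; induced XPD/ERCC2 defect) CHO lines, neither expressing significant phase I or II enzymes, exposed to parent alkylanilines at 50 μM–1 mM without human liver S9. Viability was scored by trypan blue exclusion 24 h after treatment.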
# [5] = tested on: AA8 CHO cells (NER proficient) and UV5 cells (NER deficient); test: aprt mutant fraction in AA8 and UV5 CHO cells, 8-azaadenine selection; type: cell-based, Chinese hamster; settings: absence of human liver S9, 100 μM–1 mM
# In short: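 AA8 (NER-proficient) and UV5 (NER-deficient, XPD/ERCC2 defect) CHO cells, neither expressing significant phase I or phase II enzymes, were exposed without human liver S9. Doses were parent alkylanilines at 50 μM–1 mM, or N-hydroxy and aminophenol metabolites at 5–500 μM. Mutant fraction at the heterozygous aprt locus was determined by 8-azaadenine selection.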
# [6] = tested on: CHO cells that are NER deficient (or proficient) and express mouse P4501A2 plus human aryl sulfotransferase or NAT genes; type: cell-based, Chinese hamster; settings: for contribution of aryl sulfotransferase relative to NAT2: NER-deficient cells expressing CYP1A2 and either phase II enzyme; for potency in inducing both responses (cytotoxicity and mutagenicity), influence of NER status: cell lines expressing CYP1A2 and NAT2; for cytotoxicity: two cell lines both deficient in NER, one expressing CYP1A2 and NAT2, 100 μM –1 mM
# In short: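 CHO lines derived from AA8 via UV5 (NER-deficient through an induced XPD/ERCC2 defect). UV5P3 carries mouse CYP1A2 cDNA and was further transfected with human aryl sulfotransferase (HAST1) or NAT2; NER-proficient counterparts were also used. Exposure to parent alkylanilines at 50 μM–1 mM, or to N-hydroxy or aminophenol metabolites at 5–500 μM. Viability was scored by trypan blue exclusion 24 h after treatment.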
# [7] = tested on: CHO cells that are NER deficient (or proficient) and express mouse P4501A2 plus human aryl sulfotransferase or NAT genes; type: cell-based, Chinese hamster; settings: two cell lines both deficient in NER, one expressing CYP1A2 and NAT2, 100 μM –1 mM
# In short: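 These are engineered CHO lines, heterozygous at aprt. UV5 (NER-deficient, XPD/ERCC2 defect) transfected with mouse CYP1A2, then human NAT2 or aryl sulfotransferase; NER-proficient counterparts were included. Parent alkylanilines were dosed at 50 μM–1 mM, and N-hydroxy or aminophenol metabolites at 5–500 μM. Mutant fraction was determined by 8-azaadenine selection.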
# mice = settings: oral administration, hydrochloride salt, ref International Agency for Cancer; cited from earlier work
# rats = settings: oral administration, hydrochloride salt, ref International Agency for Cancer; cited from earlier work
# humans = settings: ref International Agency for Cancer; cited from earlier work
# bladder cancer [8] = settings: occupationally exposed workers; cited from earlier work
# [9] = rats, urine; cited from earlier work
# [10] = tested on: HPRT gene of human lymphoblastoid TK6 cells; settings: cited from earlier work
# [11] = tested on: 12-O-tetradecanoyl phorbol 13-acetate responsive element and nuclear factor-kappaB-binding activity; settings: in an ROS-dependent fashion; cited from earlier work
# hepatic DNA = settings: rats given 0.5 mmol/kg, 24 h, HPLC/MS/MS; cited from earlier work
# rat liver microsomes = settings: unpublished results; cited from earlier work
# human liver microsomes = settings: unpublished results; cited from earlier work
# [12] = tested on: recombinant human P450s (1A1, 1A2, 1B1, 2A6 and 2E1); settings: five recombinant human P450s tested; unpublished results; cited from earlier work
# male and female rats = settings: dose-dependent; cited from earlier work
# Salmonella typhimurium = settings: multiple bacterial strains, presence or absence of exogenous activating systems; cited from earlier work
# Escherichia coli = settings: cited from earlier work
# [13] = tested on: mouse L5178Y lymphoma cells; settings: with and without exogenous metabolic activation; cited from earlier work
# [14] = tested on: Chinese hamster ovary (CHO) cells; settings: with and without exogenous metabolic activation; cited from earlier work
# E.coli K12 = settings: host-mediated assay after feeding to mice; cited from earlier work
# Drosophila melanogaster = settings: feeding or injecting; cited from earlier work
# bone marrow of male mice = settings: oral doses of up to 375 mg/kg/day; cited from earlier work
# rat hepatocytes = settings: cited from earlier work
structure (smiles),measurement,setting,value
"CCc1cccc(N)c1 [3-EA, 3-ethylaniline]",DNA binding of 3-EA compared with the other two alkylanilines,Calf thymus DNA,nearly identical to ∼6-fold less
same,decrease of DNA adduct level by promotion of NAT activity,ct-DNA,28%
same,"N-hydroxylation rate compared with 3,5-DMA or 2,6-DMA",[1],several times greater
same,labeling of tissue DNA,tissue DNA,detectable labeling of DNA
same,association with bladder cancer risk,bladder cancer [2],independently associated with risk for development of bladder cancer
same,viability,[3],did not cause reduced viability
CC(=O)Nc1ccc(O)cc1 [acetaminophen],Nrf2 nuclear translocation,Nrf2,can initiate nuclear translocation of Nrf2
"Cc1cc(C)cc(N)c1 [3,5-DMA, 3,5-dimethylaniline]",enhancement of DNA adduct formation by promotion of NAT activity,ct-DNA,53%
same,cytotoxicity,[4],cytotoxic
same,influence of NER status on cytotoxicity,[4],enhanced by NER deficiency
same,mutagenicity,[5],not mutagenic
same,contribution of aryl sulfotransferase relative to NAT2,[6],more effective in potentiating cytotoxicity but not mutagenicity
same,"potency in inducing both responses (cytotoxicity and mutagenicity), influence of NER status",[6],greatly enhanced in the NER-deficient cells
same,cytotoxicity,[6],cytotoxic
same,mutagenicity,[7],mutagenic only in cells expressing the metabolizing enzymes
same,labeling of tissue DNA,tissue DNA,detectable labeling of DNA
same,association with bladder cancer risk,bladder cancer [2],independently associated with risk for development of bladder cancer
same,cell death,[3],induced cell death
Cc1ccccc1N [o-toluidine],tumour induction,mice,increased incidence of haemangiomas and haemangiosarcomas and hepatocellular carcinomas or adenomas
same,tumour induction,rats,increased the incidence of tumours in multiple organs
same,carcinogenicity category,humans,Group 1
same,human carcinogenicity finding,bladder cancer [8],is indeed a human bladder carcinogen
same,production of an N-hydroxylamine in vivo,[9],urinary excretion of N-hydroxy-o-toluidine
"Cc1cc(C)cc(NO)c1 [N-hydroxy-3,5-DMA]",HPRT mutagenicity,[10],mutagenic
"N[C@@H](CCC(=O)N[C@@H](CSc1cc(O)c(SC[C@H](NC(=O)CC[C@H](N)C(=O)O)C(=O)NCC(=O)O)c(SC[C@H](NC(=O)CC[C@H](N)C(=O)O)C(=O)NCC(=O)O)c1O)C(=O)NCC(=O)O)C(=O)O [TGHQ, 2,3,5-tris-(glutathion-S-yl)hydroquinone]",effect on TRE and NF-kappaB-binding activity,[11],modulates
CCc1cccc(NO)c1 [N-hydoxy-3-EA],viability,[3],did not cause reduced viability
"Nc1ccc(-c2ccccc2)cc1 [4-aminobiphenyl, reference compound]",hepatic DNA adducts,hepatic DNA,~500 adducts per 10^8 normal bases
"Cc1cccc(C)c1N [2,6-DMA, 2,6-dimethylaniline]",decrease of DNA adduct level by promotion of NAT activity,ct-DNA,78%
same,cytotoxicity,[4],cytotoxic
same,influence of NER status on cytotoxicity,[4],enhanced by NER deficiency
same,mutagenicity,[5],not mutagenic
same,contribution of aryl sulfotransferase relative to NAT2,[6],more effective in potentiating cytotoxicity but not mutagenicity
same,"potency in inducing both responses (cytotoxicity and mutagenicity), influence of NER status",[6],greatly enhanced in the NER-deficient cells
same,cytotoxicity,[6],cytotoxic
same,mutagenicity,[7],mutagenic only in cells expressing the metabolizing enzymes
same,conversion to the corresponding hydroxylamine,rat liver microsomes,undetectable activity
same,conversion to the corresponding hydroxylamine,human liver microsomes,readily apparent
same,N-hydroxylation activity,[12],only 2A6 exhibited N-hydroxylation activity
same,hepatic DNA adducts,hepatic DNA,< 3.2 adducts per 10^8 normal bases
same,labeling of tissue DNA,tissue DNA,detectable labeling of DNA
same,tumour induction,male and female rats,inducing carcinomas and papillary adenomas of the nasal cavity
same,carcinogenicity category,humans,Group 2B
same,association with bladder cancer risk,bladder cancer [2],independently associated with risk for development of bladder cancer
same,mutagenicity,Salmonella typhimurium,neither mutagenic
same,activity in DNA damage and repair assay,Escherichia coli,nor was it active
same,mutation induction,[13],induced mutations
same,genotoxic effects induced,[14],sister chromatid exchange and chromosomal aberrations
same,genotoxic effect,E.coli K12,No genotoxic effect
same,sex-linked recessive lethal effect,Drosophila melanogaster,nor was feeding or injecting it effective
same,micronuclei,bone marrow of male mice,No increase of micronuclei
same,unscheduled DNA synthesis,rat hepatocytes,did not induce unscheduled DNA synthesis
same,cell death,[3],induced cell death
"Cc1ccc(N)c(C)c1 [2,4-dimethylaniline]",hepatic DNA adducts,hepatic DNA,< 3.2 adducts per 10^8 normal bases
